Compound activity deposited in PubChem by Broad Institute.
T cruzi growth-1 – T. cruzi proliferation inhibition. T. cruzi beta-gal in NIH3T3, GalScreen luminescence, 90 h. 77,000 compounds, 5.9% hits. AID 624255. inhibition, % at 8.34 µM;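 active means mean inhibition above about 93%, with at least 55% of replicates each passing it, limit read from the data, passing the limit was not always enough; inconclusive means only one of those two conditions holds; inactive means neither condition holds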
Pf Dd2 growth – blocks growth of Plasmodium falciparum Dd2 parasites | 94,000 compounds, 2.3% hits | AID 1159554 | P. falciparum Dd2 growth, SYBR Green, 72 h; hits give low values | activity change, % at 10 µM; in the data active means activity change below about -80%; inconclusive means no clear call, values can overlap the other calls
GASC1 inh – KDM4C (human) demethylase inhibition; AID 720574; inhibition, % at 12.5 µM; 96,000 compounds, 0.15% hits; GST-KDM4C 2-372, H3K9me3 peptide, LANCE TR-FRET; Q9H3R0;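 active means mean replicate inhibition above about 25%, with at least 55% of replicates also reaching it, limit read from the data, passing the limit was not always enough; inconclusive means only one of those two conditions met; inactive means neither condition met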
Target sequence (Q9H3R0 2-372 limits assumed): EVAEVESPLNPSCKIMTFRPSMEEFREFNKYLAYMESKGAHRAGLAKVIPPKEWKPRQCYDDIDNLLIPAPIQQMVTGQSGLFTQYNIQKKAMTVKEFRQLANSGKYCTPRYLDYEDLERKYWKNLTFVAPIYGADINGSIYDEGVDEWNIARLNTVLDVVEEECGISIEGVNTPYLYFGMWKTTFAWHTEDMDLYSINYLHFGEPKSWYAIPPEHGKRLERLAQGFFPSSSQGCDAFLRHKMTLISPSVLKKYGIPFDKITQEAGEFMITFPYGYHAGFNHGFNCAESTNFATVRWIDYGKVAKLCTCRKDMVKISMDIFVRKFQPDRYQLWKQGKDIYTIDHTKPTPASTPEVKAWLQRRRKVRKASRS
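reagent = H3K9me3 peptide substrate, Fe(II), 2-oxoglutarate | system = GST-tagged GASC-1 (JMJD2C) catalytic fragment, aa 2-372 | amount = enzyme final amount 10 nM | read-out = Fall in 671/618 emission ratio as inhibition | medium = HEPES buffer, pH 7.5, plus ascorbate | schedule = 30 min reaction, 60 min detection, RT | measured by = LANCE TR-FRET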
IDH1 mut inh – IDH1 R132H (human) inhibition; O75874; IDH1 R132H reductase, diaphorase/resazurin fluorescence, 60 min; inhibition, % at 10 µM; 70,000 compounds, 0.18% hits; in the data active means inhibition above about 34%; inconclusive means no clear call, values can overlap the other calls; inactive means below about 11%
Target sequence (O75874 whole entry R132H): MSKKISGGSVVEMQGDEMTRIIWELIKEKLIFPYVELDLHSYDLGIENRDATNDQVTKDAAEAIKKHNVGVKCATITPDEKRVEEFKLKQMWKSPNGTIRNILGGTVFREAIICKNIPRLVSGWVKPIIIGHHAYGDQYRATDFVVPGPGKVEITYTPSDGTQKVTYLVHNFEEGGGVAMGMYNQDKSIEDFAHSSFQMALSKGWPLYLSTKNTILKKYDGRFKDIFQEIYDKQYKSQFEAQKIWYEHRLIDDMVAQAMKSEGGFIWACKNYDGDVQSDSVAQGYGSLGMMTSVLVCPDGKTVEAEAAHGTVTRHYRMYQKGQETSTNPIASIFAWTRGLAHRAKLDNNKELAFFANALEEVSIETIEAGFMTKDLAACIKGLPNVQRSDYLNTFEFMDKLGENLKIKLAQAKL
T cruzi growth-2 – inhibitors of T. cruzi proliferation. AID 651739. 5,600 compounds, 72% hits. inhibition, % at 8.35 µM. shares compounds with T cruzi growth-1. T. cruzi beta-gal in NIH3T3, GalScreen luminescence, 90 h;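 active means mean replicate inhibition above about 95% and at least 55% of replicates individually reaching it, limit read from the data; inconclusive means only one of the two criteria is met; inactive means neither criterion is met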
T cruzi growth-3 – blocks T. cruzi growth in NIH3T3 host cells; shares compounds with T cruzi growth-1; T. cruzi beta-gal in NIH3T3, GalScreen luminescence, 90 h; inhibition, % at 2.09 µM; 5,600 compounds, 21% hits; AID 651740;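 active means mean inhibition above about 95%, with at least 55% of replicates also reaching it, limit read from the data; inconclusive means meets just one of the two conditions; inactive means meets neither condition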
NIH3T3 tox – cytotoxicity in mouse NIH/3T3 fibroblasts | shares compounds with T cruzi growth-1 | NIH/3T3 viability, CellTiter-Glo ATP luminescence, 90 h | cytotoxicity (signal decrease), % at 8.35 µM | 5,600 compounds, 14% hits;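 active means mean signal decrease across replicates above about 35% based on untreated-well scatter, with enough replicates individually passing, limit read from the data; inconclusive means no rule stated though some were filed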
3T3 cytotox 2 – NIH/3T3 (mouse) viability loss; shares compounds with T cruzi growth-1; NIH/3T3 viability, CellTiter-Glo ATP luminescence, 90 h; inhibition, % at 24.9 µM; 5,600 compounds, 56% hits; AID 651744;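 active means mean loss of cell viability signal at or above a set limit, and enough replicates individually reaching it; inconclusive means meets only the mean limit or only the replicate share; inactive means meets neither condition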
Of the large screens only hits and unclear results are named; the others gave an inactive call (follow-up assays come after a bar, where shown); ! = repeats disagree. Hits are enriched below; roughly 5.9% of the tested compounds scored in any of these assays.

C/C=C/c1ccc2c(c1)O[C@H](CN(C)C(=O)c1ccncc1)[C@@H](C)CN([C@H](C)CO)S2(=O)=O	none
C[C@H]1CN([C@@H](C)CO)S(=O)(=O)c2ccc(C#CCN(C)C)cc2O[C@H]1CN(C)Cc1ccc2c(c1)OCO2	T cruzi growth-1 104 | T cruzi growth-2 101 | T cruzi growth-3 inactive | NIH3T3 tox inactive | 3T3 cytotox 2 26
COc1ccc(NC(=O)Nc2cccc3c2O[C@@H](CN(C)Cc2ccc(C(=O)O)cc2)[C@@H](C)CN([C@H](C)CO)C3=O)cc1	T cruzi growth-1 102 | T cruzi growth-2 inactive | T cruzi growth-3 inactive | NIH3T3 tox inactive | 3T3 cytotox 2 inactive
COc1ccc2c3c([nH]c2c1)[C@@H](CO)N(Cc1ccccc1F)CC31CCN(C(=O)C2CCC2)CC1	none (no result: T cruzi growth-1, IDH1 mut inh)
OC[C@H]1[C@H](c2ccc(C#Cc3ccccc3)cc2)[C@@H]2CN(CC3CCOCC3)CCCCN12	T cruzi growth-1 inconclusive (no result: IDH1 mut inh) | T cruzi growth-2 105.6 | T cruzi growth-3 inactive | NIH3T3 tox inactive | 3T3 cytotox 2 106.2
C[C@H]1CN([C@@H](C)CO)C(=O)c2c(c3ccccc3n2C)-c2ccccc2CO[C@@H]1CN(C)Cc1cccc2c1OCCCO2	none (no result: T cruzi growth-1, GASC1 inh, IDH1 mut inh)
CCn1c(SCC(=O)c2ccc(OC)cc2)nnc1-c1ccc(Cl)cc1	none (no result: T cruzi growth-1, Pf Dd2 growth, GASC1 inh)
CCCNC(=O)N(C)C[C@@H]1Oc2cc(C#Cc3cccc(F)c3)ccc2S(=O)(=O)N([C@@H](C)CO)C[C@@H]1C	T cruzi growth-1 117 | T cruzi growth-2 110 | T cruzi growth-3 inactive | NIH3T3 tox inactive | 3T3 cytotox 2 83
CCNC(=O)[C@@H]1[C@@H](CO)[C@@H]2Cn3c(ccc(-c4ccccc4OC)c3=O)[C@@H]2N1CC	none (no result: IDH1 mut inh)
C[C@@H]1CN([C@@H](C)CO)C(=O)c2cc(NS(=O)(=O)c3cccs3)ccc2O[C@@H](C)CCCCO[C@@H]1CN(C)Cc1ccc(C(F)(F)F)cc1	T cruzi growth-1 inconclusive | T cruzi growth-2 102 | T cruzi growth-3 118 | NIH3T3 tox inactive | 3T3 cytotox 2 63
CCC(=O)N(C)C[C@H]1Oc2cc(C#CCC3CCCC3)ccc2S(=O)(=O)N([C@@H](C)CO)C[C@@H]1C	T cruzi growth-1 128 | T cruzi growth-2 106 | T cruzi growth-3 inactive | NIH3T3 tox 43 | 3T3 cytotox 2 105
O=C(C[C@@H]1CC[C@H]2[C@@H](COC[C@H](O)CN2C(=O)Nc2ccc(Cl)cc2)O1)NCCc1ccncc1	T cruzi growth-1 128 (no result: IDH1 mut inh) | T cruzi growth-2 inactive | T cruzi growth-3 inactive | NIH3T3 tox inactive | 3T3 cytotox 2 inactive
Cn1cnc(S(=O)(=O)N2CC[C@@H]3[C@@H](CO)Nc4ccc(-c5ccccc5)cc4[C@@H]32)c1	T cruzi growth-1 104.4 (no result: IDH1 mut inh) | T cruzi growth-2 96.3 | T cruzi growth-3 inactive | NIH3T3 tox inactive | 3T3 cytotox 2 inactive
C[C@@H]1CN([C@@H](C)CO)C(=O)c2cc(NS(=O)(=O)c3ccc(Cl)cc3)ccc2O[C@H]1CN(C)Cc1ccc(C(F)(F)F)cc1	none
C/C=C/c1ccc2c(c1)O[C@@H](CN(C)C(=O)c1ccccc1)[C@H](C)CN([C@@H](C)CO)S2(=O)=O	none (no result: T cruzi growth-1)
N#C[C@@H]1[C@H](c2ccc(C#Cc3ccccc3F)cc2)[C@@H](CO)N1C(=O)C1CC1	T cruzi growth-1 99.2 (no result: IDH1 mut inh) | T cruzi growth-2 98.7 | T cruzi growth-3 inactive | NIH3T3 tox inactive | 3T3 cytotox 2 42.8
COc1ccc(C#Cc2ccc3c(c2)[C@@H]2[C@@H](CCN2C(=O)c2ccccc2F)[C@@H](CO)N3)cc1	T cruzi growth-1 106.0 (no result: IDH1 mut inh) | T cruzi growth-2 102.2 | T cruzi growth-3 inactive | NIH3T3 tox inactive | 3T3 cytotox 2 inactive
C[C@@H]1CN([C@@H](C)CO)S(=O)(=O)c2ccc(/C=C/c3ccccc3)cc2O[C@H]1CN(C)C(=O)c1ccccc1	T cruzi growth-1 126.6 | T cruzi growth-2 110.0 | T cruzi growth-3 inactive | NIH3T3 tox 55.4 | 3T3 cytotox 2 85.0
C[C@H](CO)N1C[C@H](C)[C@@H](CN(C)Cc2ccc(C(=O)Nc3ccccc3N)cc2)Oc2c(NC(=O)Nc3ccc4c(c3)OCO4)cccc2C1=O	T cruzi growth-1 107, Pf Dd2 growth -88 (no result: IDH1 mut inh) | T cruzi growth-2 103 | T cruzi growth-3 inactive | NIH3T3 tox inactive | 3T3 cytotox 2 54
CC(C)NC(=O)N(C)C[C@H]1Oc2cc(C#Cc3cccc(F)c3)ccc2S(=O)(=O)N([C@H](C)CO)C[C@@H]1C	none
CCC(=O)N1[C@@H]2c3ccc(/C=C/c4ccccc4)c(=O)n3C[C@H]1[C@H](CO)[C@H]2C(=O)N(C)C	none (no result: IDH1 mut inh)
OC[C@@H]1[C@H](c2ccc(C#Cc3ccccc3)cc2)[C@H]2CN(CC3CCOCC3)CCCCN12	T cruzi growth-1 117.3 (no result: IDH1 mut inh) | T cruzi growth-2 99.7 | T cruzi growth-3 inactive | NIH3T3 tox inactive | 3T3 cytotox 2 104.6
N#C[C@@H]1[C@@H](c2ccc(C#Cc3ccccc3F)cc2)[C@H](CO)N1C(=O)C1CCCCC1	none (no result: IDH1 mut inh)
Cc1ccc(S(=O)(=O)N(C)C[C@@H]2OCCCC[C@H](C)Oc3ccc(N(C)C)cc3C(=O)N([C@@H](C)CO)C[C@H]2C)cc1	T cruzi growth-1 inconclusive | T cruzi growth-2 inactive | T cruzi growth-3 inactive | NIH3T3 tox inactive | 3T3 cytotox 2 inactive
C[C@@H]1CN([C@H](C)CO)S(=O)(=O)c2ccc(C#Cc3ccccc3)cc2O[C@@H]1CN(C)C(=O)Nc1ccccc1	none
CC(C)CC#Cc1ccc2c(c1)O[C@@H](CN(C)C(=O)C1CCC1)[C@H](C)CN([C@@H](C)CO)S2(=O)=O	T cruzi growth-1 106 | T cruzi growth-2 97 | T cruzi growth-3 104 | NIH3T3 tox inactive | 3T3 cytotox 2 42
COc1ccccc1CNC(=O)c1ccc(Cl)c(S(=O)(=O)N2CCOCC2)c1	none (no result: T cruzi growth-1, Pf Dd2 growth, GASC1 inh)
COc1ccc(S(=O)(=O)Nc2cccc3c2O[C@@H](CN(C)Cc2ccc(C(=O)Nc4ccccc4N)cc2)[C@H](C)CN([C@H](C)CO)C3=O)cc1	none (no result: T cruzi growth-1, IDH1 mut inh)
CCCN(C)C[C@H]1Oc2ncc(C#Cc3ccccc3OC)cc2C(=O)N([C@@H](C)CO)C[C@H]1C	none (no result: T cruzi growth-1)
C[C@H]1CN([C@@H](C)CO)S(=O)(=O)c2ccc(C#CCN(C)C)cc2O[C@@H]1CN(C)Cc1ccc2c(c1)OCO2	T cruzi growth-1 107 | T cruzi growth-2 107 | T cruzi growth-3 inactive | NIH3T3 tox inactive | 3T3 cytotox 2 106
COc1ccc(S(=O)(=O)N2CCCCN3[C@H](C2)[C@H](c2ccc(C#CC(C)C)cc2)[C@@H]3CO)cc1	T cruzi growth-1 118 (no result: IDH1 mut inh) | T cruzi growth-2 107 | T cruzi growth-3 105 | NIH3T3 tox inactive | 3T3 cytotox 2 69
O=C(C1CC1)N1CC(=O)N2[C@@H](CO)[C@H](c3ccc(C#CCc4ccccc4)cc3)[C@@H]2C1	none (no result: T cruzi growth-1, IDH1 mut inh)
Cc1ccc2oc(C(=O)Nc3sc4c(c3C(=O)NC3CCS(=O)(=O)C3)CCC4)c(C)c2c1 (stereo not given)	none (no result: T cruzi growth-1, Pf Dd2 growth, GASC1 inh)
